Assay results reported in ChEMBL document CHEMBL1926569, “Novel (E)-1-(4-methyl-2-(alkylamino)thiazol-5-yl)-3-arylprop-2-en-1-ones as potent antimicrobial agents” (2011).

Assays:
[1] = system: Staphylococcus aureus; experiment: Antibacterial activity against Staphylococcus aureus ATCC 6538 after 24 hrs by microdilution method; type: functional; details: ATCC 6538, 24 h
Procedure, shortened: (§1)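 Broth microdilution in 96-well plates. Bacterial suspensions were adjusted in sterile saline to 1.0 × 10⁵ CFU/ml, prepared daily and kept at 4 °C. Compound was added to LB broth with 1.0 × 10⁴ CFU per well and shaken at 160 rpm for 24 h at […] (so in the source). MIC is the lowest concentration with no visible growth under a binocular microscope. OD655 was also read. Duplicate, repeated three times.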

[2] = system: Bacillus cereus; experiment: Antibacterial activity against clinical isolate of Bacillus cereus after 24 hrs by microdilution method; type: functional; procedure, shortened: as §1
[3] = system: Micrococcus flavus; experiment: Antibacterial activity against Micrococcus flavus ATCC 10240 after 24 hrs by microdilution method; type: functional; details: ATCC 10240, 24 h; procedure, shortened: as §1
[4] = system: Listeria monocytogenes; experiment: Antibacterial activity against Listeria monocytogenes NCTC 7973 after 24 hrs by microdilution method; type: functional; details: NCTC 7973, 24 h; procedure, shortened: as §1
[5] = system: Pseudomonas aeruginosa; experiment: Antibacterial activity against Pseudomonas aeruginosa ATCC 27853 after 24 hrs by microdilution method; type: functional; details: ATCC 27853, 24 h; procedure, shortened: as §1
[6] = system: Salmonella typhimurium; experiment: Antibacterial activity against Salmonella Typhimurium ATCC 13311 after 24 hrs by microdilution method; type: functional, Salmonella enterica subsp. enterica serovar Typhimurium; details: Salmonella enterica, ATCC 13311, 24 h; procedure, shortened: as §1
[7] = system: Escherichia coli; experiment: Antibacterial activity against Escherichia coli ATCC 35210 after 24 hrs by microdilution method; type: functional; details: ATCC 35210, 24 h; procedure, shortened: as §1
[8] = system: Enterococcus faecalis; experiment: Antibacterial activity against Enterococcus faecalis isolated from human after 24 hrs by microdilution method; type: functional; procedure, shortened: as §1
[9] = system: Staphylococcus aureus; experiment: Antibacterial activity against Staphylococcus aureus ATCC 6538 incubated for 24 hrs followed by serial sub-cultivation for 24 hrs by microdilution method; type: functional; details: ATCC 6538, 24 h
Procedure, shortened: (§2)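 MBC: after the 24 h LB broth microdilution (1.0 × 10⁴ CFU per well, 160 rpm), wells were serially sub-cultured into fresh broth plates and incubated a further 24 h. MBC is the lowest concentration with no visible growth, taken as 99.5% killing of the original inoculum. Duplicate, repeated three times.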

[10] = system: Bacillus cereus; experiment: Antibacterial activity against clinical isolate of Bacillus cereus incubated for 24 hrs followed by serial sub-cultivation for 24 hrs by microdilution; type: functional; procedure, shortened: as §2
[11] = system: Micrococcus flavus; experiment: Antibacterial activity against Micrococcus flavus ATCC 10240 incubated for 24 hrs followed by serial sub-cultivation for 24 hrs by microdilution; type: functional; details: ATCC 10240, 24 h; procedure, shortened: as §2
[12] = system: Listeria monocytogenes; experiment: Antibacterial activity against Listeria monocytogenes NCTC 7973 incubated for 24 hrs followed by serial sub-cultivation for 24 hrs by microdilution; type: functional; details: NCTC 7973, 24 h; procedure, shortened: as §2
[13] = system: Pseudomonas aeruginosa; experiment: Antibacterial activity against Pseudomonas aeruginosa ATCC 27853 incubated for 24 hrs followed by serial sub-cultivation for 24 hrs by microdilution; type: functional; details: ATCC 27853, 24 h; procedure, shortened: as §2
[14] = system: Salmonella typhimurium; experiment: Antibacterial activity against Salmonella Typhimurium ATCC 13311 incubated for 24 hrs followed by serial sub-cultivation for 24 hrs by microdilution; type: functional, Salmonella enterica subsp. enterica serovar Typhimurium; details: Salmonella enterica, ATCC 13311, 24 h; procedure, shortened: as §2
[15] = system: Escherichia coli; experiment: Antibacterial activity against Escherichia coli ATCC 35210 incubated for 24 hrs followed by serial sub-cultivation for 24 hrs by microdilution; type: functional; details: ATCC 35210, 24 h; procedure, shortened: as §2
[16] = system: Enterococcus faecalis; experiment: Antibacterial activity against Enterococcus faecalis isolated from human incubated for 24 hrs followed by serial sub-cultivation for 24 hrs by microdilution; type: functional; procedure, shortened: as §2
[17] = system: Aspergillus ochraceus; experiment: Antifungal activity against Aspergillus ochraceus ATCC 12066 after 72 hrs by serial dilution technique; type: functional; details: ATCC 12066, 72 h
Procedure, shortened: (§3)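 Modified microdilution in 96-well plates. Fungi were kept on malt agar at 4 °C. Spores were washed off in sterile 0.85% saline with 0.1% Tween 80. Compounds were dissolved at 1 mg/ml in 5% DMSO with 0.1% Tween 80 and added to malt broth with inoculum. Plates were shaken at 160 rpm for 72 h at 28 °C. Duplicate, repeated three times.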

[18] = system: Aspergillus niger; experiment: Antifungal activity against Aspergillus niger ATCC 6275 after 72 hrs by serial dilution technique; type: functional; details: ATCC 6275, 72 h; procedure, shortened: as §3
[19] = system: Aspergillus flavus; experiment: Antifungal activity against Aspergillus flavus ATCC 9643 after 72 hrs by serial dilution technique; type: functional; details: ATCC 9643, 72 h; procedure, shortened: as §3
[20] = system: Talaromyces funiculosus; experiment: Antifungal activity against Penicillium funiculosum ATCC 36839 after 72 hrs by serial dilution technique; type: functional; details: ATCC 36839, 72 h; procedure, shortened: as §3
[21] = system: Penicillium ochrochloron; experiment: Antifungal activity against Penicillium ochrochloron ATCC 9112 after 72 hrs by serial dilution technique; type: functional; details: ATCC 9112, 72 h; procedure, shortened: as §3
[22] = system: Trichoderma viride; experiment: Antifungal activity against Trichoderma viride IAM 5061 after 72 hrs by serial dilution technique; type: functional; details: IAM 5061, 72 h; procedure, shortened: as §3
[23] = system: Candida albicans; experiment: Antifungal activity against Candida albicans isolated from human after 72 hrs by serial dilution technique; type: functional; procedure, shortened: as §3
[24] = system: Aspergillus ochraceus; experiment: Antifungal activity against Aspergillus ochraceus ATCC 12066 incubated for 72 hrs followed by serial sub-cultivation for 72 hrs by serial dilution technique; type: functional; details: ATCC 12066, 72 h
Procedure, shortened: (§4)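 MFC: material from 72 h malt broth microdilution wells was serially sub-cultured into fresh broth plates and incubated a further 72 h at 28 °C. Fungicidal concentration is taken from growth after sub-culture. Duplicate, repeated three times.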

[25] = system: Aspergillus fumigatus; experiment: Antifungal activity against Aspergillus fumigatus isolated from human incubated for 72 hrs followed by serial sub-cultivation for 72 hrs by serial dilution technique; type: functional; procedure, shortened: as §4
[26] = system: Aspergillus niger; experiment: Antifungal activity against Aspergillus niger ATCC 6275 incubated for 72 hrs followed by serial sub-cultivation for 72 hrs by serial dilution technique; type: functional; details: ATCC 6275, 72 h; procedure, shortened: as §4
[27] = system: Aspergillus flavus; experiment: Antifungal activity against Aspergillus flavus ATCC 9643 incubated for 72 hrs followed by serial sub-cultivation for 72 hrs by serial dilution technique; type: functional; details: ATCC 9643, 72 h; procedure, shortened: as §4
[28] = system: Talaromyces funiculosus; experiment: Antifungal activity against Penicillium funiculosum ATCC 36839 incubated for 72 hrs followed by serial sub-cultivation for 72 hrs by serial dilution technique; type: functional; details: ATCC 36839, 72 h; procedure, shortened: as §4
[29] = system: Penicillium ochrochloron; experiment: Antifungal activity against Penicillium ochrochloron ATCC 9112 incubated for 72 hrs followed by serial sub-cultivation for 72 hrs by serial dilution technique; type: functional; details: ATCC 9112, 72 h; procedure, shortened: as §4
[30] = system: Trichoderma viride; experiment: Antifungal activity against Trichoderma viride IAM 5061 incubated for 72 hrs followed by serial sub-cultivation for 72 hrs by serial dilution technique; type: functional; details: IAM 5061, 72 h; procedure, shortened: as §4
[31] = system: Candida albicans; experiment: Antifungal activity against Candida albicans isolated from human incubated for 72 hrs followed by serial sub-cultivation for 72 hrs by serial dilution technique; type: functional; procedure, shortened: as §4
[32] = system: Pseudomonas aeruginosa; experiment: Ratio of ampicillin MIC to compound MIC for Pseudomonas aeruginosa ATCC 27853; type: functional
[33] = system: Aspergillus ochraceus; experiment: Ratio of bifonazole to compound for Aspergillus ochraceus ATCC 12066; type: functional
[34] = system: Aspergillus niger; experiment: Ratio of bifonazole to compound for Aspergillus niger ATCC 6275; type: functional
[35] = system: Talaromyces funiculosus; experiment: Ratio of bifonazole to compound for Penicillium funiculosum ATCC 36839; type: functional
[36] = system: Penicillium ochrochloron; experiment: Ratio of bifonazole to compound for Penicillium ochrochloron ATCC 9112; type: functional
[37] = system: Trichoderma viride; experiment: Ratio of bifonazole to compound for Trichoderma viride IAM 5061; type: functional
[38] = system: Candida albicans; experiment: Ratio of bifonazole to compound for Candida albicans isolated from human; type: functional
[39] = system: Aspergillus ochraceus; experiment: Ratio of ketoconazole to compound for Aspergillus ochraceus ATCC 12066; type: functional
[40] = system: Aspergillus fumigatus; experiment: Ratio of ketoconazole to compound for Aspergillus fumigatus isolated from human; type: functional
[41] = system: Penicillium ochrochloron; experiment: Ratio of ketoconazole to compound for Penicillium ochrochloron ATCC 9112; type: functional
[42] = system: Candida albicans; experiment: Ratio of ketoconazole to compound for Candida albicans isolated from human; type: functional
[43] = system: Aspergillus ochraceus; experiment: Antifungal activity against Aspergillus ochraceus after 72 hrs by serial dilution technique

CCNc1nc(C)c(C(=O)/C=C/c2ccc(OC)cc2)s1
33.1 µM: MIC [18] | MIC [20] | MIC [22]
66.2 µM: MIC [1] | MIC [2] | MIC [5] | MIC [8] | MBC [15] | MIC [17] | MIC [19] | MIC [21] | MIC [23] | MFC [26] | MFC [28] | MFC [30] | MIC [43]
99.3 µM: MBC [9] | MBC [12] | MBC [16]
49.7 µM: MIC [6] | MIC [7] | MBC [14]
10: Ratio [32] | Ratio [33] | Ratio [34] | Ratio [35] | Ratio [36] | Ratio [37] | Ratio [38] | Ratio [39] | Ratio [40] | Ratio [41] | Ratio [42]
82.5 µM: MBC [11]
82.8 µM: MIC [4] | MBC [10] | MBC [13] | MFC [24] | MFC [25] | MFC [27] | MFC [29] | MFC [31]
31.3 µM: MIC [3]
